Drawing on ChEMBL document CHEMBL1147630, “New PDMP analogues inhibit process outgrowth in an insect cell line” (Bioorg Med Chem Lett, 2004), this text covers Inhibitory effect and Concentration for four compounds.

Test [1] has as its system MRRL-CH1. Nature of the test: Inhibitory effect on outgrowth of MRRL-CH1 cell line at 0.5 uM concentration; Reversible. The class given is functional, cell-based. As to conditions: Manduca sexta. A digest of the protocol:
(§1)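 Embryonic Manduca sexta MRRL-CH1 cells, grown attached in DL medium in room air. Analogue in DMSO was added to well cultures 2–4 days after seeding, for 48 h. Drug was then diluted 16-fold by two medium exchanges, and cells were followed for 6 more days. Neurite outgrowth and reversibility were judged from photographs taken at 0, 24 and 48 h of exposure and at 24, 48 and 144 h after removal. Duplicates, with DMSO vehicle control.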

The subject of test [2] is MRRL-CH1. Nature of the test: Inhibitory effect on outgrowth of MRRL-CH1 cell line at 5 uM concentration; Irreversible. The class given is functional, cell-based. As to conditions: Manduca sexta. In a few lines:
as §1

Test [3] deals with MRRL-CH1. Nature of the test: Inhibitory effect on outgrowth of MRRL-CH1 cell line at 1 uM concentration; Irreversible. The class given is functional, cell-based. As to conditions: Manduca sexta. In a few lines: as §1
Test [4] concerns MRRL-CH1. Nature of the test: Inhibitory effect on outgrowth of MRRL-CH1 cell line at 5 uM concentration; No Effect. As to conditions: Manduca sexta. The class given is functional, cell-based. A digest of the protocol:
as §1

For the next test, the species on record is Rattus norvegicus. Briefly: Concentration required to reduce the length of total axon plexus in rat embryonic hippocampal neurons. It counts as functional.
For a further test, the system named is SH-SY5Y. Briefly: Concentration required to inhibit neurite outgrowth in SH-SY5Y cell line. It counts as functional, cell-based.
For test [5], the system named is MRRL-CH1. Nature of the test: Inhibitory effect on outgrowth of MRRL-CH1 cell line at 0.5 uM concentration; No Effect. It counts as functional, cell-based. As to conditions: Manduca sexta. A digest of the protocol:
as §1

Test [6] concerns MRRL-CH1. Nature of the test: Inhibitory effect on outgrowth of MRRL-CH1 cell line at 1 uM concentration; No Effect. It counts as functional, cell-based. As to conditions: Manduca sexta. A digest of the protocol: as §1

SMILES strings stand for the structures. Activity calls are given as the source filed them. No cut-off for these calls is given here.

For `CCCCCCCCCC(=O)N[C@H](CN1CCOCC1)[C@H](O)c1ccc2c(c1)OCO2`, the Inhibitory effect entry with MRRL-CH1 [1] is “Reversible”; with MRRL-CH1 [2], “Irreversible”; with MRRL-CH1 [3], “Irreversible”.

For `CCCCCCCCCC(=O)N[C@H](CN1CCOCC1)[C@H](O)c1ccccc1`, the Inhibitory effect entry in the test on MRRL-CH1 [4], in the test on MRRL-CH1 [5] and with MRRL-CH1 [6] was “inactive” throughout. Moreover, the Concentration in the test listed under Rattus norvegicus came out at 50 µM; in the test with SH-SY5Y, 20 µM.

With `CCCCCCCCCC(=O)N[C@H](CN1CCOCC1)[C@H](O)c1ccc(OC(C)(C)C)cc1`, the Inhibitory effect entry in the test with MRRL-CH1 [1] was “Reversible”; with MRRL-CH1 [2] it was “Irreversible”; in the test on MRRL-CH1 [3], “Irreversible”.

`CCCCCCCCCC(=O)N[C@H](CN1CCOCC1)[C@H](O)c1ccc(OC)cc1`: the Inhibitory effect entry in the test on MRRL-CH1 [1] is given as “Reversible”; in the test with MRRL-CH1 [2] it was “Irreversible”; in the test on MRRL-CH1 [3], “Irreversible”.
